Data: ChEMBL document CHEMBL1123183, “Synthesis and antiviral properties of 5-(2-substituted vinyl)-6-aza-2'-deoxyuridines” (1986)
In brackets after ≈: the same amount, converted by molar mass.

Tests used:
Type in all cases: functional
Conditions in all cases: Chlorocebus sabaeus, read-out: ID50 (the source's name)
Vero [1] = experiment: In vitro antiviral activity against HSV-1(strain HFEM) in Vero cells
Outline: (§1)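 Plaque reduction in confluent Vero monolayers infected with 30-40 PFU of HSV-1 (strain HFEM) or HSV-2 (strain 196), then 1 h at 37 °C. Overlay of maintenance medium with 0.75% carboxymethylcellulose and a range of compound concentrations, then 2 days at 37 °C. Cells fixed and stained, plaques counted. ID50 is the concentration giving 50% plaque inhibition.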

Vero [2] = experiment: In vitro antiviral activity against HSV-2(strain 196) in Vero cells; outline: as §1
Vero [3] = experiment: Cytotoxicity was measured by determining the incorporation of [methyl-3H]thymidine into DNA of Vero cells
Outline: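 Subconfluent Vero monolayers overlaid with maintenance medium holding 1 μCi/mL [methyl-3H]thymidine plus a range of nucleoside concentrations. Incubated 18 h at 37 °C. DNA synthesis read as label in acid-precipitable material. ID50 is the concentration giving 50% reduction of thymidine incorporation.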

SMILES | IC50 (Vero [1]) [µg/mL] | IC50 (Vero [2]) [µg/mL] | IC50 (Vero [3]) [µg/mL]
O=c1[nH]c(=O)n(C2C[C@@H](O)[C@@H](CO)O2)nc1-c1ccoc1 (stereo partly drawn) | 42 (≈ 142 µM) | 39 (≈ 132 µM) | 45 (≈ 152 µM)
O=c1[nH]c(=O)n(C2C[C@@H](O)[C@@H](CO)O2)nc1C=C(Br)Br (stereo partly drawn) | 100 (≈ 242 µM) | 100 (≈ 242 µM) | > 500
COC(=O)/C=C/c1nn(C2C[C@@H](O)[C@@H](CO)O2)c(=O)[nH]c1=O (stereo partly drawn) | > 500 | – | > 500
O=c1[nH]c(=O)n(C2C[C@@H](O)[C@@H](CO)O2)nc1CC(F)(F)F (stereo partly drawn) | > 250 | > 250 | > 500
CS/C=C/c1nn(C2C[C@@H](O)[C@@H](CO)O2)c(=O)[nH]c1=O (stereo partly drawn) | > 250 | > 250 | 420 (≈ 1390 µM)
O=C(O)/C=C/c1nn(C2C[C@@H](O)[C@@H](CO)O2)c(=O)[nH]c1=O (stereo partly drawn) | > 250 | – | > 500
O=c1[nH]c(=O)n(C2C[C@@H](O)[C@@H](CO)O2)nc1/C=C/Cl (stereo partly drawn) | 20 (≈ 69 µM) | 215 (≈ 742 µM) | > 500
O=c1[nH]c(=O)n(C2C[C@@H](O)[C@@H](CO)O2)nc1/C=C/Br (stereo partly drawn) | 8 (≈ 23.9 µM) | 190 (≈ 569 µM) | 355 (≈ 1060 µM)
O=Cc1nn(C2C[C@@H](O)[C@@H](CO)O2)c(=O)[nH]c1=O (stereo partly drawn) | > 500 | – | 180 (≈ 700 µM)
COC(F)(F)Cc1nn(C2C[C@@H](O)[C@@H](CO)O2)c(=O)[nH]c1=O (stereo partly drawn) | 82 (≈ 254 µM) | > 250 | > 500
O=c1[nH]c(=O)n(C2C[C@@H](O)[C@@H](CO)O2)nc1/C=C(\F)Br (stereo partly drawn) | > 250 | > 250 | > 500
O=c1[nH]c(=O)n([C@H]2C[C@H](O)[C@@H](CO)O2)cc1/C=C/Br [BRIVUDINE] | 0.015 (≈ 0.045 µM) | 1.6 (≈ 4.8 µM) | 50 (≈ 150 µM)
